This passage reports inhibition, IC50 and Activity results from ChEMBL document CHEMBL1909563, “Anti-inflammatory triterpenoid saponins from the stem bark of Kalopanax pictus” (J Nat Prod, 2011).

As a reminder, the IC50 is the point on the concentration scale where inhibition reaches its midpoint. A high value points to weaker potency.

The structures appear in SMILES notation. Activity calls are given as the source filed them. The rule behind the calls is not given here. Bounds are passed on as bounds.

Holding throughout (format): cell-based
The subject of data set [1] is HepG2. Description: Inhibition of NF-kappaB-induced COX2 mRNA expression in TNF-alpha-stimulated human HepG2 cells at 0.1 to 10 uM after 1 hr by RT-PCR analysis. The essentials: (§1)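 HepG2 cells stimulated with TNFα alone or with compound at 0.1, 1 and 10 μM; COX-2 and iNOS mRNA measured against β-actin housekeeping control. Mean ± SD (n = 6); significance versus TNFα-stimulated cells by Dunnett's multiple comparison test (p < 0.05, p < 0.01).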

Data set [2] has as its system HepG2. Put plainly: Inhibition of NF-kappaB-induced iNOS mRNA expression in TNF-alpha-stimulated human HepG2 cells at 0.1 to 10 uM after 1 hr by RT-PCR analysis. The essentials: as §1
Data set [3] can be described thus: Inhibition of TNF-alpha-induced NFkappaB activation in human HepG2 cells after 1 hr by luciferase reporter assay. Conditions: HepG2, 1 h. An outline of the steps:
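HepG2 cells seeded at 1.5 × 10^5 per well, grown 24 h, then transiently transfected with NF-kB-responsive firefly luciferase reporter (minimal CMV promoter, tandem NF-kB response elements). Pretreated 1 h with DMSO vehicle or compound, then 10 ng/mL TNFα for 1 h; cells lysed, luciferin added, luminescence read.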
(In general: Reporter assays use an easily measured gene product as a stand-in for the process of interest.)

For data set [4], the system named is HepG2. Description: Cytotoxicity against human HepG2 cells by MTT assay. In general terms: Tetrazolium assays rely on reduction of a dye to a coloured formazan, in cell work by metabolically active cells.
Data set [5] concerns HepG2. Description: Inhibition of NF-kappaB-induced iNOS mRNA expression in TNF-alpha-stimulated human HepG2 cells after 1 hr by RT-PCR analysis. The essentials:
as §1

Data set [6] deals with HepG2. Description: Inhibition of NF-kappaB-induced COX2 mRNA expression in TNF-alpha-stimulated human HepG2 cells after 1 hr by RT-PCR analysis. An outline of the steps:
as §1

As for `CC1(C)CC[C@]2(C(=O)O)CC[C@]3(C)C(=CC[C@@H]4[C@@]5(C)CC[C@H](O)[C@@](C)(CO)[C@@H]5CC[C@]43C)[C@@H]2C1` [HEDERAGENIN], the inhibition result in the data set on HepG2 [1] and with HepG2 [2] was “inactive” each time. The half-maximal inhibitory concentration (IC50) in data set [3] is greater than 20 µM.
On to `CC(=O)O[C@@H]1[C@@H](OC(C)=O)[C@H](O[C@H]2CC[C@@]3(C)[C@@H](CC[C@]4(C)[C@@H]3CC=C3[C@@H]5CC(C)(C)CC[C@]5(C(=O)O[C@@H]5O[C@H](CO[C@@H]6O[C@H](CO)[C@@H](O[C@@H]7O[C@@H](C)[C@H](O)[C@@H](O)[C@H]7O)[C@H](O)[C@H]6O)[C@@H](O)[C@H](O)[C@H]5O)CC[C@]34C)[C@]2(C)CO)OC[C@@H]1O`, for which the Activity entry in the data set on HepG2 [4] is given as “Non-toxic”. For the same molecule, the inhibition result with HepG2 [5] and in the data set on HepG2 [6] was “Dose-dependent effect” each time. The molecule also came in with an IC50 in data set [3] of 8.9 µM.
Take `CC1(C)CC[C@]2(C(=O)O[C@@H]3O[C@H](CO)[C@@H](O)[C@H](O)[C@H]3O)CC[C@]3(C)C(=CC[C@@H]4[C@@]5(C)CC[C@H](O)[C@@](C)(CO)[C@@H]5[C@H](O)C[C@]43C)[C@@H]2C1`: the Activity entry in the data set on HepG2 [4] is given as “Non-toxic”. In addition, the inhibition entry with HepG2 [5] and in the data set with HepG2 [6] was “Dose-dependent effect” in each case. Also, the midpoint of inhibition in data set [3], the IC50, lay at 16.4 µM.
`C[C@@]1(CO)CC[C@]2(C(=O)O)CC[C@]3(C)C(=CC[C@@H]4[C@@]5(C)CC[C@H](O)[C@@](C)(CO)[C@@H]5CC[C@]43C)[C@@H]2C1` [NIPPONOGENIN E] showed an IC50 in data set [3] greater than 20 µM.
`COC(=O)CC[C@]1(C)[C@H]2CC=C3[C@@H]4C[C@](C)(CO)CC[C@]4(C(=O)O)CC[C@@]3(C)[C@]2(C)CC[C@H]1C(C)(O)CO` (some centres not stated): the Activity entry in the data set on HepG2 [4] is reported as “Non-toxic”. In addition, the inhibition entry in the data set on HepG2 [5] and in the data set on HepG2 [6] was “Dose-dependent effect” each time. This molecule displayed an IC50 in data set [3] of 9.4 µM.
For `CC1(C)CC[C@]2(C(=O)O)CC[C@]3(C)C(=CC[C@@H]4[C@@]5(C)CC[C@H](O)[C@@](C)(CO)[C@@H]5[C@H](O)C[C@]43C)[C@@H]2C1`, the Activity entry with HepG2 [4] was “Non-toxic”. Also, the inhibition result with HepG2 [5] and in the data set on HepG2 [6] was “Dose-dependent effect” each time. Further, in data set [3], it took 1.4 µM to reach half-maximal inhibition (IC50).
For the molecule `CC(=O)O[C@@H]1[C@@H](O)[C@H](O[C@H]2CC[C@@]3(C)[C@@H](CC[C@]4(C)[C@@H]3CC=C3[C@@H]5CC(C)(C)CC[C@]5(C(=O)O[C@@H]5O[C@H](CO[C@@H]6O[C@H](CO)[C@@H](O[C@@H]7O[C@@H](C)[C@H](O)[C@@H](O)[C@H]7O)[C@H](O)[C@H]6O)[C@@H](O)[C@H](O)[C@H]5O)CC[C@]34C)[C@]2(C)CO)OC[C@@H]1OC(C)=O`, the Activity entry in the data set with HepG2 [4] is reported as “Non-toxic”. Moreover, the inhibition result with HepG2 [5] and in the data set with HepG2 [6] was “Dose-dependent effect” each time. For the same molecule, the midpoint of inhibition in data set [3], the IC50, lay at 9.3 µM.
With `CC1(C)CC[C@]2(C(=O)O[C@@H]3O[C@H](CO)[C@@H](O)[C@H](O)[C@H]3O)CC[C@]3(C)C(=CC[C@@H]4[C@@]5(C)CC[C@H](O)[C@@](C)(CO)[C@@H]5CC[C@]43C)[C@@H]2C1`, the Activity entry in the data set with HepG2 [4] is listed as “Non-toxic”. For the same molecule, the inhibition entry with HepG2 [5] and in the data set with HepG2 [6] was “Dose-dependent effect” throughout. In data set [3], this molecule yielded an IC50 of 9.1 µM.
For `C[C@@]1(CO)CC[C@]2(C(=O)O)[C@H](O)C[C@]3(C)C(=CC[C@@H]4[C@@]5(C)CCC(=O)[C@@](C)(CO)[C@@H]5CC[C@]43C)[C@@H]2C1`, the Activity entry with HepG2 [4] was “Non-toxic”. Besides, the inhibition entry in the data set on HepG2 [5] and in the data set on HepG2 [6] was “Dose-dependent effect” throughout. Further, the IC50 in data set [3] is 6.5 µM.
Turning to `C[C@@H]1O[C@@H](O[C@H]2[C@H](O)[C@@H](O)[C@H](OC[C@H]3O[C@@H](OC(=O)[C@]45CCC(C)(C)C[C@H]4C4=CC[C@@H]6[C@@]7(C)CC[C@H](O[C@@H]8OC[C@H](O)[C@H](O)[C@H]8O[C@@H]8O[C@@H](C)[C@H](O)[C@@H](O[C@@H]9OC[C@@H](O)[C@H](O)[C@H]9O)[C@H]8O)[C@@](C)(CO)[C@@H]7CC[C@@]6(C)[C@]4(C)CC5)[C@H](O)[C@@H](O)[C@@H]3O)O[C@@H]2CO)[C@H](O)[C@H](O)[C@H]1O` [SIEBOLDIANOSIDE A], the Activity entry in the data set on HepG2 [4] is on record as “Non-toxic”. The inhibition result in the data set with HepG2 [5] and in the data set with HepG2 [6] was “Dose-dependent effect” throughout. Also, the IC50 in data set [3] is 0.6 µM.
Consider `C[C@@H]1O[C@@H](O[C@H]2[C@H](O[C@H]3CC[C@@]4(C)[C@@H](CC[C@]5(C)[C@@H]4CC=C4[C@@H]6CC(C)(C)CC[C@]6(C(=O)O[C@@H]6O[C@H](CO[C@@H]7O[C@H](CO)[C@@H](O[C@@H]8O[C@@H](C)[C@H](O)[C@@H](O)[C@H]8O)[C@H](O)[C@H]7O)[C@@H](O)[C@H](O)[C@H]6O)CC[C@]45C)[C@]3(C)CO)OC[C@H](O)[C@@H]2O[C@@H]2O[C@H](CO)[C@@H](O)[C@H](O)[C@H]2O)[C@H](O)[C@H](O)[C@H]1O` [KALOPANAXSAPONIN C], for which the Activity result with HepG2 [4] is given as “Non-toxic”. The inhibition result with HepG2 [5] and in the data set on HepG2 [6] was “Dose-dependent effect” each time. Moreover, in data set [3], it took 3.9 µM to reach half-maximal inhibition (IC50).
Regarding `C[C@@H]1O[C@@H](O[C@H]2[C@H](O[C@H]3CC[C@@]4(C)[C@@H](CC[C@]5(C)[C@@H]4CC=C4[C@@H]6CC(C)(C)CC[C@]6(C(=O)O[C@@H]6O[C@H](CO[C@@H]7O[C@H](CO)[C@@H](O[C@@H]8O[C@@H](C)[C@H](O)[C@@H](O)[C@H]8O)[C@H](O)[C@H]7O)[C@@H](O)[C@H](O)[C@H]6O)CC[C@]45C)[C@]3(C)CO)OC[C@H](O)[C@@H]2O)[C@H](O)[C@H](O)[C@H]1O` [KALOPANAXSAPONIN B], the Activity result in the data set on HepG2 [4] is “Non-toxic”. In addition, the inhibition result in the data set on HepG2 [5] and in the data set with HepG2 [6] was “Dose-dependent effect” throughout. This molecule also came in with an IC50 in data set [3] of 0.8 µM.
In turn, `O=C(O)c1cc(/N=N/c2ccc(S(=O)(=O)Nc3ccccn3)cc2)ccc1O` [SULFASALAZINE] registered an IC50 in data set [3] of 0.9 µM.
Turning to `CC1(C)CC[C@]2(C(=O)O[C@@H]3O[C@H](CO[C@@H]4O[C@H](CO)[C@@H](O)[C@H](O)[C@H]4O)[C@@H](O)[C@H](O)[C@H]3O)CC[C@]3(C)C(=CC[C@@H]4[C@@]5(C)CC[C@H](O)[C@@](C)(CO)[C@@H]5CC[C@]43C)[C@@H]2C1` [DIPSACUSSAPONIN A], the Activity entry with HepG2 [4] is on record as “Non-toxic”. For the same molecule, the inhibition entry in the data set with HepG2 [5] and with HepG2 [6] was “Dose-dependent effect” in each case. In data set [3], this molecule gave a half-inhibitory concentration (IC50) of 6.2 µM.
`C[C@@H]1O[C@@H](O[C@H]2[C@H](O[C@H]3CC[C@@]4(C)[C@@H](CC[C@]5(C)[C@@H]4CC=C4[C@@H]6CC(C)(C)CC[C@]6(C(=O)O)CC[C@]45C)[C@]3(C)CO)OC[C@H](O)[C@@H]2O)[C@H](O)[C@H](O)[C@H]1O` [ALPHA-HEDERIN]: the Activity entry in the data set with HepG2 [4] is recorded as “Non-toxic”. The inhibition result with HepG2 [5] and with HepG2 [6] was “Dose-dependent effect” throughout. This molecule returned an IC50 in data set [3] of 5.5 µM.
On to `C[C@@H]1O[C@@H](O[C@H]2[C@H](O)[C@@H](O)[C@H](OC[C@H]3O[C@@H](OC(=O)[C@]45CCC(C)(C)C[C@H]4C4=CC[C@@H]6[C@@]7(C)CC[C@H](O[C@@H]8OC[C@H](O)[C@H](O)[C@H]8O)[C@@](C)(CO)[C@@H]7CC[C@@]6(C)[C@]4(C)CC5)[C@H](O)[C@@H](O)[C@@H]3O)O[C@@H]2CO)[C@H](O)[C@H](O)[C@H]1O` [CAULOSIDE D], for which the Activity entry with HepG2 [4] is on record as “Non-toxic”. The inhibition result in the data set with HepG2 [5] and in the data set with HepG2 [6] was “Dose-dependent effect” throughout. In data set [3], this molecule gave an IC50 of 9.2 µM.
